Sampled rows, rich in hits. Any-hit rate of the full collection: about 1.8%.
eIF4H FP inh – inhibitors of RNA binding by human eIF4H; Q15056; eIF4H fluorescence polarization binding assay; inhibition, % at 35 µM; actives 0.94% (n = 290,000); AID 2012;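 also: calls also rest on retests at 20 µM and on dose response follow-up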
MT1-MMP act inh – blocks activation of human MT1-MMP; GFP/RFP ratio change, % at 20 µM; HT1080 RFP-PRO-GFP cells, GFP/RFP ratio fluorescence, overnight; percent of plate control window, DMSO zero; AID 651647; actives 0.061% (n = 360,000); P50281;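 active = GFP/RFP ratio change of at least 30% with cell ATP level not reduced by more than half and red fluorescence within 50% of control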
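Test system: HT1080 cells expressing an RFP-PRO-GFP fluorescent reporter construct / Compound dosing: single-point 20 µM compound, 1% DMSO / Schedule: cells overnight before dosing, compound overnight, 37 °C, 5% CO2 / Evaluation: GFP/RFP fluorescence ratio / Control set: DMSO and RFP-L50D-GFP cell wells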
SKN-1 block – inhibitors of C. elegans SKN-1; actives 0.49% (n = 360,000); inhibition, % at 21.8 µM; C. elegans VP596 Pgst-4::GFP/RFP ratio, acrylamide-induced, 24 h;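 active = interference check ratio from 0.5 to 1.5 plus GFP to RFP signal ratio inhibition reaching or exceeding a fixed threshold, cut at about 30% in these data, passing the limit was not always enough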
PABP polyA inh – PABP-poly(A) binding inhibition; PABP-poly(A) RNA binding, fluorescence polarization; AID 2014; actives 1% (n = 290,000); calls only at 35 µM; P11940;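 also: calls also rest on retests at 20 µM and on dose response follow-up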
MLLE-PAM2 inh – inhibitors of microRNA-mediated deadenylation, human PABP1 MLLE binding; AID 588489; actives 0.36% (n = 360,000); GST-MLLE / FITC-PAM2 fluorescence polarization; P11940; inhibition, % at 20 µM; in the data active = inhibition above about 35%, passing the limit was not always enough;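 also: plate controls were DMSO wells with GST-MLLE for no effect and wells lacking GST-MLLE protein for full effect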
Numbers without * were called inactive. Unless noted, no rule for the calls is given here.

For COc1ccc(CCNC(=O)CN2c3cccc4cccc(c34)S2(=O)=O)cc1 the results were MT1-MMP act inh 0, SKN-1 block -2 and MLLE-PAM2 inh 3.
CC(=O)N[C@@H](Cc1c[nH]c2ccccc12)C(=O)NCc1ccccc1 was read as eIF4H FP inh 4, MT1-MMP act inh 3, SKN-1 block -7, PABP polyA inh inactive and MLLE-PAM2 inh -3.
Screening COC(=O)C1(C(=O)OC)c2ccccc2CN(S(=O)(=O)c2ccc(C)cc2)C1CC(C)=O (stereo unspecified) returned MT1-MMP act inh 9 and SKN-1 block -16.
`CSc1nc(-c2ccco2)nn1C(=O)c1ccc(C)cc1` gave eIF4H FP inh 3, MT1-MMP act inh 0, SKN-1 block 36*, PABP polyA inh inactive and MLLE-PAM2 inh 15.
Screening CC/C(=C/c1sc2ccc(C)cc2[n+]1CCCS(=O)(=O)[O-])SC returned eIF4H FP inh 0 and PABP polyA inh inactive.
CCCOC(=O)Nc1nc2ccccc2o1 was read as eIF4H FP inh 72*, MT1-MMP act inh -23, SKN-1 block -23, PABP polyA inh active and MLLE-PAM2 inh 11.
`COc1ccc2c(c1)CCN1C2CCN2C(=O)CCC21` (stereo unspecified) gave eIF4H FP inh 73*, MT1-MMP act inh -4, SKN-1 block 9, PABP polyA inh active and MLLE-PAM2 inh 58*.
CC(C)(C)[C@@H]1COC(=O)[C@H](Cc2ccc(F)cc2)C/C=C\C[C@@H](CC(=O)NCCO)C(=O)N1 was read as MT1-MMP act inh 6, SKN-1 block 0 and MLLE-PAM2 inh -4.
`CCn1cnc2c1c(=O)n(CC(=O)NCC(F)(F)F)c(=O)n2Cc1ccccc1` gave eIF4H FP inh 99*, MT1-MMP act inh -1, SKN-1 block -11, PABP polyA inh active and MLLE-PAM2 inh -54.
For CN(c1ccccc1)S(=O)(=O)c1cccc(NC(=O)C2CCCO2)c1 (stereo unspecified) the results were MT1-MMP act inh 2, SKN-1 block 11 and MLLE-PAM2 inh 0.
`CCOC(=O)Cc1c[nH]c(=S)[nH]c1=O` gave eIF4H FP inh -3, MT1-MMP act inh 1, SKN-1 block 6, PABP polyA inh inactive and MLLE-PAM2 inh 40*.
Screening CC(C)(C)NCC(=Cc1ccccc1)C(=O)c1ccccc1 returned MT1-MMP act inh 13, SKN-1 block -3 and MLLE-PAM2 inh 11.
For Cc1ccc2c(c1)sc[n+]2Cc1ccccc1 the results were eIF4H FP inh -1, MT1-MMP act inh -3, SKN-1 block 4, PABP polyA inh inactive and MLLE-PAM2 inh 38*.
Screening CCOC(=O)c1c(/N=C/c2ccccc2O)sc2c1CCC2 returned eIF4H FP inh 4, MT1-MMP act inh -2, SKN-1 block 10, PABP polyA inh inactive and MLLE-PAM2 inh -15.
Cc1nc(NC(=S)NC(=O)c2ccccc2)sc1C(=O)N(C)C was read as eIF4H FP inh -10, MT1-MMP act inh 6, SKN-1 block -22, PABP polyA inh inactive and MLLE-PAM2 inh 42*.
`CC(C)(C)NC(=O)CN(C(=O)CCN1CCCc2ccccc21)C(C)(C)C` gave eIF4H FP inh -16, MT1-MMP act inh -24, SKN-1 block 40*, PABP polyA inh inactive and MLLE-PAM2 inh 54*.
CC(C)(C)c1ccc(S(=O)(=O)NC(=O)C2(C)CCN2C(=O)Cc2cccs2)cc1 (stereo unspecified) was read as MT1-MMP act inh 1, SKN-1 block -3 and MLLE-PAM2 inh 8.
Screening Nc1cc(=O)[nH]c(SCC(=O)Nc2ccc(N3CCOCC3)cc2)n1 returned MT1-MMP act inh 4, SKN-1 block 12 and MLLE-PAM2 inh 8.
For CCC(=O)N1CCC1(C)C(=O)Nc1ccc2scnc2c1 (stereo unspecified) the results were MT1-MMP act inh -2, SKN-1 block 23 and MLLE-PAM2 inh 6.
Screening Fc1ccc(CSc2ccc(-c3ccco3)nn2)cc1 returned eIF4H FP inh inconclusive, MT1-MMP act inh 3, SKN-1 block 22, PABP polyA inh active and MLLE-PAM2 inh 4.
Screening O=C(CCc1ccc(S(=O)(=O)N2CCOCC2)cc1)N/N=C/c1ccc(O)c(O)c1O returned eIF4H FP inh 96*, MT1-MMP act inh -5, SKN-1 block 7, PABP polyA inh active and MLLE-PAM2 inh 33.
